Published values from different studies.
Effect on: metabolic stability
Species: rat

`C[C@]12CC[C@H]3[C@@H](CCC4=CC(=O)CC[C@@]43C)[C@@H]1CC[C@@H]2O` has a half-life of 1.55 min (liver microsomes).
For `C[C@]12CC[C@H]3[C@@H](CCC4=CC(=O)CC[C@@]43C)[C@@H]1CC[C@@H]2O`, the half-life was 5.45 min (liver microsomes; 1 µM, pH 7.4).
The half-life of `CC(C)CC(=O)OC[C@H]1O[C@@](C#N)(c2ccc3c(N)ncnn23)[C@H](O)[C@@H]1O` is reported as 0.422 min (plasma; 5 µM).
The half-life of `O=c1[nH]c2ccccc2n1C1CCN(CCCC(c2ccc(F)cc2)c2ccc(F)cc2)CC1` is reported as 80 min (liver microsomes; 100 ng/mL).
For `Cc1[nH]c(C)c(S(=O)(=O)Nc2ccc(S(F)(F)(F)(F)F)c(Cl)c2)c1C(=O)N1CCC(F)(F)C1`, the half-life was 34 min (liver microsomes).
With `Cc1ncc2n1-c1ccc(Cl)cc1C(c1ccccc1F)=NC2` the half-life was 20.4 min (hepatocytes).
`Cc1[nH]c(C)c(S(=O)(=O)Nc2ccc(S(=O)(=O)F)c(Cl)c2)c1C(=O)N1CCC(F)(F)C1` has a half-life of 11 min (liver microsomes).
`CC(=O)c1c(C)c2cnc(Nc3ccc(C4CCN(CCS(C)(=O)=O)CC4)cn3)nc2n(C2CCCC2)c1=O` gave a half-life of 65.4 min (liver microsomes).
